From ChEMBL document CHEMBL1158400, “Synthesis of 2-styrylchromones as a novel class of antiproliferative agents targeting carcinoma cells” (Eur J Med Chem, 2009)
Calls of active or inactive are those of the source. No cut-off for these calls is given here.

Test system: HeLa
Test: Antiproliferative activity against human HeLa cells assessed as morphological changes at 5 uM after 24 hrs using DAPI staining by fluorescence microscopy
Assay type: functional, cell-based
Conditions: not given
How it was run: (§1)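 HeLa cells were exposed 24 h to 5, 10 or 20 μM compound, with untreated and DMSO controls. Morphology (cell rounding, detachment from substratum) was examined.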

SMILES	Activity
COc1ccc2c(=O)cc(/C=C/c3ccc(OC(F)(F)F)cc3)oc2c1OC	Active

Test system: HeLa
Test: Antiproliferative activity against human HeLa cells assessed as morphological changes at 10 uM after 24 hrs using DAPI staining by fluorescence microscopy
Assay type: functional, cell-based
Conditions: not given
How it was run: as §1

SMILES	Activity
COc1ccc2c(=O)cc(/C=C/c3ccc(OC(F)(F)F)cc3)oc2c1OC	Active

Test system: HeLa
Test: Antiproliferative activity against human HeLa cells at 10 uM after 30 hrs by MTT assay
Assay type: functional
Conditions: not given
How it was run: (§2)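 HeLa cells at 10^4 cells/well were given the compound at 1.0, 3.0 or 10 μM, alongside an untreated control and a 0.1% DMSO control. Proliferation was followed by MTT at several time points over a 30 h period.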

SMILES	Activity
COc1ccc2c(=O)cc(/C=C/c3ccc(OC(F)(F)F)cc3)oc2c1OC	60%

Test system: HeLa
Test: Cell cycle arrest in human HeLa cells assessed as accumulation at G1 phase at 20 uM after 24 hrs using propidium iodide staining by FACS analysis
Assay type: functional, cell-based
Conditions: not given

SMILES	Activity
COc1cc(OC)c2c(=O)cc(/C=C/c3ccccc3)oc2c1	Active
COc1cc(OC)c2c(=O)cc(/C=C/c3ccc(C(F)(F)F)cc3)oc2c1	Active

Test system: HeLa
Test: Antiproliferative activity against human HeLa cells assessed as DNA fragmentation at 5 uM after 24 hrs using […] DAPI staining by fluorescence microscopy
Assay type: functional, cell-based
Conditions: not given
How it was run: (§3)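 HeLa cells grown on cover glasses were treated 24 h with 5 or 10 μM compound, with untreated and 0.5% DMSO controls. They were fixed in 4% paraformaldehyde, glycine-washed and permeabilized with 2% FBS/0.4% Triton X-100. Nuclei were stained with DAPI (0.1 μg/ml) for 5 min in the dark, and DNA fragmentation was examined by fluorescence microscopy.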

SMILES	Activity
COc1ccc2c(=O)cc(/C=C/c3ccc(OC(F)(F)F)cc3)oc2c1OC	inactive

Test system: HeLa
Test: Antiproliferative activity against human HeLa cells assessed as DNA fragmentation at 10 uM after 24 hrs using […] DAPI staining by fluorescence microscopy
Assay type: functional, cell-based
Conditions: not given
How it was run: as §3

SMILES	Activity
COc1ccc2c(=O)cc(/C=C/c3ccc(OC(F)(F)F)cc3)oc2c1OC	Active

Test system: HeLa
Test: Antiproliferative activity against human HeLa cells assessed as morphological changes at 20 uM after 24 hrs using DAPI staining by fluorescence microscopy
Assay type: functional, cell-based
Conditions: not given
How it was run: as §1

SMILES	Activity
COc1ccc2c(=O)cc(/C=C/c3ccc(OC(F)(F)F)cc3)oc2c1OC	Active

Test system: HeLa
Test: Cell cycle arrest in human HeLa cells assessed as accumulation at sub-G1 phase after 24 hrs using propidium iodide staining by FACS analysis
Assay type: functional, cell-based
Conditions: not given
How it was run: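 HeLa cells were treated 24 h with compound at 5 or 20 μM, with a 0.5% DMSO control and untreated blank. Cells were harvested, rinsed in PBS and fixed in 80% ethanol at −20 °C. They were stained with propidium iodide and analysed by flow cytometry. The sub-diploid (apoptotic) population is expressed as a percentage of all cells.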

SMILES	Activity
COc1ccc2c(=O)cc(/C=C/c3ccc(OC(F)(F)F)cc3)oc2c1OC	Dose-dependent effect

Test system: not listed separately
Test: Antiproliferative activity against human SKHep cells after 12 hrs by MTT assay
Assay type: functional, cell-based
Conditions: not given
How it was run: (§4)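 MTT assay. Cells grown as monolayers in DMEM with 10% FBS, 2 mM glutamine and penicillin/streptomycin at 37 °C, 5% CO2. Seeded at 1×10^4 cells/well and held 12 h before serial compound dilutions were added. Final DMSO was under 1% (v/v). MTT (2 mg/ml) was present for the last 1.5 h; the formazan was dissolved in DMSO and read at 570 nm. IC50 interpolated from dose-response curves; mean ± sem of four to six experiments.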

SMILES	IC50
COc1cc(OC)c2c(=O)cc(/C=C/c3ccc(Br)cc3)oc2c1	> 40 µM
COc1ccc(/C=C/c2cc(=O)c3c(OC)cc(OC)cc3o2)cc1	> 40 µM
COc1cc(OC)c2c(=O)cc(/C=C/c3ccc(Cl)cc3)oc2c1	26.9 µM
COc1cc(OC)c2c(=O)cc(/C=C/c3ccc4c(c3)OCO4)oc2c1	23.7 µM
COc1cc(OC)c2c(=O)cc(/C=C/c3ccccc3)oc2c1	26 µM
COc1cc(OC)c2c(=O)cc(/C=C/c3ccc(F)cc3)oc2c1	29.2 µM
COc1ccc2c(=O)cc(/C=C/c3ccc(OC(F)(F)F)cc3)oc2c1OC	12.4 µM
COc1cc(OC)c2c(=O)cc(/C=C/c3ccc(C(F)(F)F)cc3)oc2c1	20.6 µM

Test system: HeLa
Test: Antiproliferative activity against human HeLa cells after 12 hrs by MTT assay
Assay type: functional, cell-based
Conditions: not given
How it was run: as §4

SMILES	IC50
COc1cc(OC)c2c(=O)cc(/C=C/c3ccc(Cl)cc3)oc2c1	14.2 µM
COc1cc(OC)c2c(=O)cc(/C=C/c3ccc4c(c3)OCO4)oc2c1	16.4 µM
COc1cc(OC)c2c(=O)cc(/C=C/c3ccccc3)oc2c1	10.1 µM
COc1cc(OC)c2c(=O)cc(/C=C/c3ccc(F)cc3)oc2c1	14.2 µM
COc1ccc2c(=O)cc(/C=C/c3ccc(OC(F)(F)F)cc3)oc2c1OC	4.9 µM
COc1cc(OC)c2c(=O)cc(/C=C/c3ccc(C(F)(F)F)cc3)oc2c1	19 µM

Now from value to compound:

IC50	SMILES
> 40 µM	COc1cc(OC)c2c(=O)cc(/C=C/c3ccc(Br)cc3)oc2c1
17.8 µM	COc1ccc(/C=C/c2cc(=O)c3c(OC)cc(OC)cc3o2)cc1

Test system: A549
Test: Antiproliferative activity against human A549 cells after 12 hrs by MTT assay
Assay type: functional, cell-based
Conditions: A549, 12 h
How it was run: as §4

SMILES	IC50
COc1cc(OC)c2c(=O)cc(/C=C/c3ccc(Cl)cc3)oc2c1	> 40 µM
COc1cc(OC)c2c(=O)cc(/C=C/c3ccc4c(c3)OCO4)oc2c1	> 40 µM
COc1cc(OC)c2c(=O)cc(/C=C/c3ccccc3)oc2c1	21.5 µM
COc1cc(OC)c2c(=O)cc(/C=C/c3ccc(F)cc3)oc2c1	18.6 µM
COc1ccc2c(=O)cc(/C=C/c3ccc(OC(F)(F)F)cc3)oc2c1OC	> 40 µM
COc1cc(OC)c2c(=O)cc(/C=C/c3ccc(C(F)(F)F)cc3)oc2c1	> 40 µM

Other lines, results leading:

IC50	SMILES
> 40 µM	COc1cc(OC)c2c(=O)cc(/C=C/c3ccc(Br)cc3)oc2c1
> 40 µM	COc1ccc(/C=C/c2cc(=O)c3c(OC)cc(OC)cc3o2)cc1

Test system: HeLa
Test: Antiproliferative activity against human HeLa cells at 3 uM after 30 hrs by MTT assay
Assay type: functional
Conditions: not given
How it was run: as §2

SMILES	Activity
COc1ccc2c(=O)cc(/C=C/c3ccc(OC(F)(F)F)cc3)oc2c1OC	15%

Test system: not listed separately
Test: Antiproliferative activity against human BT-483 cells after 12 hrs by MTT assay
Assay type: functional, cell-based
Conditions: BT-483, 12 h, read-out: IC50
How it was run: as §4

SMILES	IC50
COc1cc(OC)c2c(=O)cc(/C=C/c3ccc(Br)cc3)oc2c1	> 40 µM
COc1ccc(/C=C/c2cc(=O)c3c(OC)cc(OC)cc3o2)cc1	29.6 µM
COc1cc(OC)c2c(=O)cc(/C=C/c3ccc(Cl)cc3)oc2c1	26.1 µM
COc1cc(OC)c2c(=O)cc(/C=C/c3ccc4c(c3)OCO4)oc2c1	29.3 µM
COc1cc(OC)c2c(=O)cc(/C=C/c3ccccc3)oc2c1	> 40 µM
COc1cc(OC)c2c(=O)cc(/C=C/c3ccc(F)cc3)oc2c1	19.9 µM
COc1ccc2c(=O)cc(/C=C/c3ccc(OC(F)(F)F)cc3)oc2c1OC	30.9 µM
COc1cc(OC)c2c(=O)cc(/C=C/c3ccc(C(F)(F)F)cc3)oc2c1	> 40 µM

Same assay, conditions: BT-483, 12 h, read-out: pIC50 (converted)

SMILES	IC50
COc1cc(OC)c2c(=O)cc(/C=C/c3ccc(Br)cc3)oc2c1	60.3 µM
COc1ccc(/C=C/c2cc(=O)c3c(OC)cc(OC)cc3o2)cc1	29.5 µM
COc1cc(OC)c2c(=O)cc(/C=C/c3ccc(Cl)cc3)oc2c1	26.3 µM
COc1cc(OC)c2c(=O)cc(/C=C/c3ccc4c(c3)OCO4)oc2c1	29.5 µM
COc1cc(OC)c2c(=O)cc(/C=C/c3ccc(F)cc3)oc2c1	20 µM
COc1ccc2c(=O)cc(/C=C/c3ccc(OC(F)(F)F)cc3)oc2c1OC	30.9 µM
COc1cc(OC)c2c(=O)cc(/C=C/c3ccc(C(F)(F)F)cc3)oc2c1	60.3 µM

Test system: PC-3
Test: Antiproliferative activity against human PC3 cells after 12 hrs by MTT assay
Assay type: functional, cell-based
Conditions: PC-3, 12 h
How it was run: as §4

SMILES	IC50
COc1cc(OC)c2c(=O)cc(/C=C/c3ccc(Cl)cc3)oc2c1	> 40 µM
COc1cc(OC)c2c(=O)cc(/C=C/c3ccc4c(c3)OCO4)oc2c1	> 40 µM
COc1cc(OC)c2c(=O)cc(/C=C/c3ccccc3)oc2c1	> 40 µM
COc1cc(OC)c2c(=O)cc(/C=C/c3ccc(F)cc3)oc2c1	> 40 µM
COc1ccc2c(=O)cc(/C=C/c3ccc(OC(F)(F)F)cc3)oc2c1OC	> 40 µM
COc1cc(OC)c2c(=O)cc(/C=C/c3ccc(C(F)(F)F)cc3)oc2c1	> 40 µM

The next lines start with the values.

IC50	SMILES
> 40 µM	COc1cc(OC)c2c(=O)cc(/C=C/c3ccc(Br)cc3)oc2c1
> 40 µM	COc1ccc(/C=C/c2cc(=O)c3c(OC)cc(OC)cc3o2)cc1
